According to paper PMC7904387 (Nature chemical biology, 2020):
Values belong to the molecule of their own block, whether it stands above or below them. Non-standard residues stand in square brackets, D forms with d. Residues, ends and D or L forms follow the SMILES beside them. Nle = CCCC[C@H](N)C(=O)O

Experiments:
[1] = tested on: advanced solid tumors; settings: cited from earlier work
[2] = target: T1, UBE1 (Homo sapiens, UniProt P22314); assay: Streptavidin capture; type: binding; settings: UBE1 10 pmol, biotinylated peptide 5 nmol
T1 sequence (P22314 1-1058): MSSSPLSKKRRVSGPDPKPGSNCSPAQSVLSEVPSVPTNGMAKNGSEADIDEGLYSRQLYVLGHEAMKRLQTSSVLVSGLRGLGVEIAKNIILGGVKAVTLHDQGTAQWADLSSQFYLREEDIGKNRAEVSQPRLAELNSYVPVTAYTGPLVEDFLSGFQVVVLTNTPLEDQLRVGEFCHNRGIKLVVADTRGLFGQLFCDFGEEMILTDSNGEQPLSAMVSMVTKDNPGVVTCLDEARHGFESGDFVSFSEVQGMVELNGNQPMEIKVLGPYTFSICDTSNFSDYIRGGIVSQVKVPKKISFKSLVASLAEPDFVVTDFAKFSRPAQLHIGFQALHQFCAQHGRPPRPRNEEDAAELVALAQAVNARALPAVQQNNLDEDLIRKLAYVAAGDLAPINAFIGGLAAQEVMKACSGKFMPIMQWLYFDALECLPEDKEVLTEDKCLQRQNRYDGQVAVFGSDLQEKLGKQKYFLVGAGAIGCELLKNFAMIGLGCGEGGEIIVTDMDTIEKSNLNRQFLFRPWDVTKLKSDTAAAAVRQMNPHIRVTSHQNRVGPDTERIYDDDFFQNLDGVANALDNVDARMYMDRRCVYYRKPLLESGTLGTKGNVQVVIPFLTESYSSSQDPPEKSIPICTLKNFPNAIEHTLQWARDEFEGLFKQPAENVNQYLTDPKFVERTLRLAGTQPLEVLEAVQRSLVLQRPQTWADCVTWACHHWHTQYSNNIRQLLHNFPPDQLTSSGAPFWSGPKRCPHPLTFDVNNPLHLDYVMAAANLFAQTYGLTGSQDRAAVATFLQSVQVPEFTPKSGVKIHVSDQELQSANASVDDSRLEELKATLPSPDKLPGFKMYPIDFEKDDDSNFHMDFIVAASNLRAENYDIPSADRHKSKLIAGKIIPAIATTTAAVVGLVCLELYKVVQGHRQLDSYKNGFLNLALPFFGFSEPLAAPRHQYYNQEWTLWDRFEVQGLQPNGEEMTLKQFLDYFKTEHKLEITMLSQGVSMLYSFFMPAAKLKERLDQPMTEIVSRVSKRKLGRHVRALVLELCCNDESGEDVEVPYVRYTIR
How it was run: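 Recombinant human UBE1 (10 pmol) was incubated with C-terminally biotinylated peptide (5 nmol) or 0.5% DMSO for 1.5 h at 4°C in 50 mM NaCl, 20 mM HEPES pH 7.4, 5 mM DTT. Streptavidin agarose was added for another 1.5 h at 4°C. Beads were washed three times in NP-40 buffer and heat-eluted (70°C, 10 min). Read-out was SDS-PAGE with silver stain.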

[3] = target: T1, UBE1; assay: HXMS, deuterium exchange into peptide with and without UBE1; type: binding; settings: incubation with UBE1, 10 sec labeling
How it was run: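 Labelling was by 18-fold dilution into D2O buffer (pD 8) for 10 sec, quenched with guanidinium chloride/formic acid (pH 2), then LC-MS. Uptake was not back-exchange corrected. Difference = with UBE1 minus peptide alone; ≥2 biological replicates.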

Molecule: NS(=O)(=O)OC[C@H]1C[C@@H](Nc2ccnc3cc(-c4cccc(SC(F)(F)F)c4)nn23)[C@H](O)[C@@H]1O [TAK-243]
stable disease, patients ([1]; 11 patients of twenty evaluable): 55%
partial response, evaluable patients ([1]; one of twenty evaluable patients): 5%

binding to recombinant UBE1 by streptavidin pull-down and silver stain, in words [2]: directly and robustly binds
Molecule: BSTP8RRRLBRXFKRLQLys(biotin) (sidechain bridge or staple) [C-terminally biotinylated SAH-UBE2A]

effect of UBE1 on deuterium exchange of the peptide, in words [3]: no meaningful effect
Molecule: CCCC[C@H](NC(C)=O)C(=O)N[C@@H](CO)C(=O)N[C@H](C(=O)N1CCC[C@H]1C(=O)N[C@@H](C)C(=O)N[C@@H](CCCNC(=N)N)C(=O)N[C@@H](CCCNC(=N)N)C(=O)N[C@@H](CCCNC(=N)N)C(=O)N[C@@H](CC(C)C)C(=O)N[C@@H](CCCC)C(=O)N[C@@H](CCCNC(=N)N)C(=O)N[C@@H](CC(=O)O)C(=O)N[C@@H](Cc1ccccc1)C(=O)N[C@@H](CCCCN)C(=O)N[C@@H](CCCNC(=N)N)C(=O)N[C@@H](CC(C)C)C(=O)N[C@@H](CCC(N)=O)C(N)=O)[C@@H](C)O [UBE2A] (Ac-[Nle]STPARRRL[Nle]RDFKRLQ-NH2)
